# Experimental data gathered from unrelated publications.
# pEC50: −log10 of the molar value.
# Read-out: cell growth or viability
SMILES,cell line,method,concentration,time,quantity,value
CN(C)CCNC(=O)c1ccc(-c2nc3ccc4[nH]ncc4c3c3c2CCCCC3)c(F)c1,K562,resazurin,,72 h,GI50,1.4 µM
CCCCCCCCCCCCCCCCCCOc1cccc(CC(=O)OCC[N+]2(C)CCCC2)c1,HOP-62,SRB,10 µM,,inhibition,9.94%
O=C(NO)c1ccc(CC(=O)N(CCO)c2ccccc2)cc1,OCI-Ly1,ATP luminescence,0.1 µM,5 days,viability,94.6%
NC(=O)c1ccc(-c2nc3ccc4[nH]ncc4c3c3c2CCCC3)cc1,K562,resazurin,,72 h,GI50,7.6 µM
CCCCCCCCCCCCCCCCCCOc1ccccc1CC(=O)OCC[N+]1(C)CCOCC1,HOP-92,SRB,10 µM,,inhibition,55.8%
O=C(Nc1ccc(-c2ccccc2)cc1)[C@H]1O[C@H](O[C@@H]2[C@@H](OCc3ccc4ccccc4c3)[C@H](O[C@H]3O[C@H](CNS(=O)(=O)O)[C@@H](OCc4ccc5ccccc5c4)C[C@H]3NS(=O)(=O)O)[C@@H](NS(=O)(=O)O)C[C@H]2NS(=O)(=O)O)[C@H](OCc2ccc3ccccc3c2)[C@@H](NS(=O)(=O)O)[C@@H]1OCc1ccc2ccccc2c1,4T1,CCK-8,,48 h,pEC50,4.90
CC(=O)OC[C@H]1O[C@@H](n2cnc(N)nc2=O)[C@H](OC(C)=O)[C@@H]1OC(C)=O,OCI-Ly1,ATP luminescence,0.5 µM,5 days,viability,169%
CCCCCCCCCCCCCCCCCCOCC(COP(=O)([O-])OCC[N+](C)(C)C)OC (stereo not drawn),HOP-62,SRB,10 µM,,inhibition,56%
O=C(CCCCCCC(=O)Nc1ccccc1)NO,OCI-Ly1,ATP luminescence,0.1 µM,5 days,viability,162%
O=C(NCC1CC1)c1ccc(-c2nc3ccc4[nH]ncc4c3c3c2CCCC3)cc1,K562,resazurin,,72 h,GI50,> 10 µM
O=C(/C=C/c1cccc(C(=O)NO)c1)NO,OCI-Ly1,ATP luminescence,0.1 µM,5 days,viability,181%
CN(C)CCNC(=O)c1ccc(-c2nc3ccc4[nH]ncc4c3c3c2CCCC3)cc1,K562,resazurin,,72 h,GI50,1.3 µM
COC(=O)CNC(=O)C(=O)OC,OCI-Ly1,ATP luminescence,0.1 µM,5 days,viability,198%
CN(C)CCNC(=O)c1ccc(-c2nc3ccc4[nH]ncc4c3c3c2COCC3)cc1,K562,resazurin,,72 h,GI50,3.5 µM
CCCCCCCCCCCCCCCCCCOc1ccccc1CC(=O)OCC[N+](CC)(CC)CC,HOP-62,SRB,10 µM,,inhibition,59%
